Experimental data as given in ChEMBL document CHEMBL1122864, “1,2-Dihydro-2-oxo-6-(2,2-dimethylpropyl)-3-pyridinecarboxylic acid, analogues, and derivatives. A new class of oral hypoglycemic agents” (1985).
Calls of active or inactive are those of the source. The rule behind the calls is not given here.

Columns and labels:
Rattus norvegicus [1] = species on record: Rattus norvegicus; experiment: Hypoglycemic activity in blood glucose at 2 hr (positive control) in the 18-h fasted normal rat; assay type: functional
Summary of the method: (§1)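 Sprague-Dawley-derived rats (120–130 g), fasted 18 h, in groups of four. Each got 0.5 mL by stomach tube of test compound (100 mg/kg), tolbutamide (25 mg/kg) or vehicle (carboxymethylcellulose/Polysorbate 80/NaCl/benzyl alcohol in water). Then 1.0 mL 12.5% glucose in 0.9% saline was given s.c. Barbiturate anesthesia at 110 min; vena cava blood drawn 9 min later.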

Rattus norvegicus [2] = experiment: Hypoglycemic activity in blood glucose at 2 hr (treated) in the 18-h fasted normal rat at a dose of 100 mg/kg; assay type: functional; summary of the method: as §1
Rattus norvegicus [3] = experiment: Hypoglycemic activity in the 18-h fasted normal rat with respect to 1-butyl-3-(p-tolylsulphonyl)urea; inactive at 100 mg/kg at the second stage of testing; assay type: functional, organism-based; design: dose 100 mg/kg
Summary of the method: (§2)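 In 18-h fasted rats (oral dosing, s.c. glucose load), activity was first confirmed, then compounds were retested at half-dose intervals alongside the positive control. Potency relative to tolbutamide came from a parallel line assay.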

Rattus norvegicus [4] = species on record: Rattus norvegicus; experiment: Hypoglycemic activity in the 18-h fasted normal rat with respect to 1-butyl-3-(p-tolylsulphonyl)urea; assay type: functional; summary of the method: as §2
Rattus norvegicus [5] = species on record: Rattus norvegicus; experiment: Hypoglycemic activity in blood glucose at 2 hr (positive control) in the fasted-refed rat; assay type: functional
Summary of the method: (§3)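 Fasted-refed model: rats fasted 18 h, then given 2 mL liquid diet by stomach tube, otherwise handled as in the fasted-rat test. Blood glucose % change read at 2 h.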

Rattus norvegicus [6] = species on record: Rattus norvegicus; experiment: Hypoglycemic activity in blood glucose at 2 hr (treated) in the fasted-refed rat; assay type: functional; summary of the method: as §3

CCCCCc1ccc(C(=O)O)c(O)n1
Change (Rattus norvegicus [1]): -25%
Change (Rattus norvegicus [2]): -2%
Relative potency (Rattus norvegicus [3]): inactive

CC(C)(C)Cc1ccc(CC(=O)O)c(O)n1
Change (Rattus norvegicus [1]): -25%
Change (Rattus norvegicus [2]): -25%
Relative potency (Rattus norvegicus [4]): 0.25

CC(C)(C)Cc1ccc(C(=O)O)cn1
Change (Rattus norvegicus [1]): -31%
Change (Rattus norvegicus [2]): -4%
Relative potency (Rattus norvegicus [3]): inactive

CCC(C)(C)Cc1ccc(C(=O)O)c(O)n1
Change (Rattus norvegicus [1]): -38%
Change (Rattus norvegicus [2]): -54%
Relative potency (Rattus norvegicus [4]): 3.8

CC(C)c1ccc(C(=O)O)c(O)n1
Change (Rattus norvegicus [1]): -26%
Change (Rattus norvegicus [2]): -23%
Relative potency (Rattus norvegicus [3]): inactive

CCCCCCC(C)(C)Cc1ccc(C(=O)O)c(O)n1
Change (Rattus norvegicus [1]): -37%
Change (Rattus norvegicus [2]): 8%
Relative potency (Rattus norvegicus [3]): inactive

CC(C)CCc1ccc(C(=O)O)c(O)n1
Change (Rattus norvegicus [1]): -28%
Change (Rattus norvegicus [2]): -4%
Relative potency (Rattus norvegicus [3]): inactive

O=C(O)c1ccc(CC2CCC2)nc1O
Change (Rattus norvegicus [1]): -37%
Change (Rattus norvegicus [2]): -14%
Relative potency (Rattus norvegicus [3]): inactive

CC(C)(C)Cc1ccc(C=O)c(O)n1
Change (Rattus norvegicus [1]): -47%
Change (Rattus norvegicus [2]): -47%
Relative potency (Rattus norvegicus [4]): 5.9

CC(C)(C)Cc1ccc(C(N)=O)c(O)n1
Change (Rattus norvegicus [1]): -25%
Change (Rattus norvegicus [2]): 30%
Relative potency (Rattus norvegicus [3]): inactive

CC(C)(C)Cc1ccc(C(=O)[O-])c(O)n1.[Na+]
Change (Rattus norvegicus [1]): -26%
Change (Rattus norvegicus [2]): -56%
Relative potency (Rattus norvegicus [4]): 7.9

CC(C)(C)Cc1ccc(C(=O)O)c(O)n1
Change (Rattus norvegicus [1]): -39%
Change (Rattus norvegicus [5]): -40%
Change (Rattus norvegicus [2]): -59%
Change (Rattus norvegicus [6]): -60%
Relative potency (Rattus norvegicus [4]): 13

CCC(C)(C)c1ccc(C(=O)O)c(O)n1
Change (Rattus norvegicus [1]): -32%
Change (Rattus norvegicus [2]): -67%
Relative potency (Rattus norvegicus [4]): 0.9

CC(C)(C)Cc1ccnc(O)c1C(=O)O
Change (Rattus norvegicus [1]): -34%
Change (Rattus norvegicus [2]): -9%
Relative potency (Rattus norvegicus [3]): inactive

CC(C)(C)Cc1ccc(-c2nn[nH]n2)c(O)n1
Change (Rattus norvegicus [1]): -34%
Change (Rattus norvegicus [2]): -37%
Relative potency (Rattus norvegicus [4]): 1.6

O=C(O)c1ccc[nH]c1=O
Change (Rattus norvegicus [1]): -33%
Change (Rattus norvegicus [5]): -55%
Change (Rattus norvegicus [2]): -26%
Change (Rattus norvegicus [6]): -4%
Relative potency (Rattus norvegicus [4]): 0.25

CC(C)Cc1ccc(C(=O)O)c(O)n1
Change (Rattus norvegicus [1]): -34%
Change (Rattus norvegicus [5]): -48%
Change (Rattus norvegicus [2]): -61%
Change (Rattus norvegicus [6]): -54%
Relative potency (Rattus norvegicus [4]): 1

Cc1ccc(C(=O)O)c(O)n1
Change (Rattus norvegicus [1]): -34%
Change (Rattus norvegicus [2]): 1%
Relative potency (Rattus norvegicus [3]): inactive

CC(C)(C)CC1=NC(=O)CC=C1
Change (Rattus norvegicus [1]): -36%
Change (Rattus norvegicus [2]): -1%
Relative potency (Rattus norvegicus [3]): inactive

Cn1c(CC(C)(C)C)ccc(C(=O)O)c1=O
Change (Rattus norvegicus [1]): -34%
Change (Rattus norvegicus [2]): -3%
Relative potency (Rattus norvegicus [3]): inactive

CC(C)(C)c1ccc(C(=O)O)c(O)n1
Change (Rattus norvegicus [1]): -39%
Change (Rattus norvegicus [5]): -40%
Change (Rattus norvegicus [2]): -69%
Change (Rattus norvegicus [6]): -58%
Relative potency (Rattus norvegicus [4]): 1

CCOC(=O)c1ccc(CC(C)(C)C)nc1O
Change (Rattus norvegicus [1]): -42%
Change (Rattus norvegicus [2]): -54%
Relative potency (Rattus norvegicus [4]): 7.4

CCCCCCC(C)(C)c1ccc(C(=O)O)c(O)n1
Change (Rattus norvegicus [1]): -37%
Change (Rattus norvegicus [2]): 5%
Relative potency (Rattus norvegicus [3]): inactive

CC(C)Cc1ccc(C(=O)O)c(=O)n1C
Change (Rattus norvegicus [1]): -22%
Change (Rattus norvegicus [2]): -36%
Relative potency (Rattus norvegicus [4]): 0.6

CC(C)(C)Cc1ccc(CO)c(O)n1
Change (Rattus norvegicus [1]): -26%
Change (Rattus norvegicus [2]): -40%
Relative potency (Rattus norvegicus [4]): 5.3
